Data as given in ChEMBL document CHEMBL1128458, “Synthesis and anticonvulsant activity of enaminones. 3. Investigations on 4'-, 3'-, and 2'-substituted and polysubstituted anilino compounds, sodium channel binding studies, and toxicity evaluations” (J Med Chem, 1995).
The source made the active and inactive calls. The rule behind the calls is not given here.

What was measured:
Mus musculus [1] = test: Anticonvulsant activity was determined; 2 indicates at doses greater than 100 mg/kg in mice; type: functional
Summary of the method: (§1)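 Phase I screen in CF1 mice: compound suspended in 0.5% aqueous methylcellulose, given ip at 30, 100 and 300 mg/kg; MES, scMet and rotorod toxicity read at 30 min and 4 h. Class 1 = activity at 100 mg/kg or less; 2 = activity above 100 mg/kg; 3 = none up to 300 mg/kg.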

Rattus norvegicus [2] = test: Anticonvulsant activity was determined; 2 indicates at doses greater than 100 mg/kg in rat; type: functional
Mus musculus [3] = test: Anticonvulsant activity was determined in mice; 1 indicates 100 mg/kg or less; type: functional; summary of the method: as §1
[4] = target: Sodium channel alpha subunits; brain (Types I, II, III) (Rattus norvegicus, UniProt P04775+P04774+P08104); test: Inhibition of [3H]BTX-B binding to neurotoxin site 2 of sodium channel of rat cerebral cortex synaptoneurosomes; type: tissue-based
Summary of the method: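 Synaptoneurosomes from rat cerebral cortex were incubated with [3H]BTX-B (2.0 nM final) in HEPES, pH 7.4 at 25 °C, with 130 mM choline chloride, at 37 °C for 45 min. Reactions were stopped by rapid vacuum filtration onto glass fibre filters, and bound radioactivity was compared with control. IC50 was read from log concentration (10–800 µM) versus percent specific binding.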

Mus musculus [5] = test: Anticonvulsant activity; 3 indicates no activity at doses up to and including 300 mg/kg in mice.; type: functional; summary of the method: as §1
Rattus norvegicus [6] = test: Anticonvulsant activity was determined; 3 indicates no activity at doses up to and including 300 mg/kg in rat; type: functional
Rattus norvegicus [7] = test: Anticonvulsant activity was determined in rat; 1 indicates 100 mg/kg or less; type: functional
Rattus norvegicus [8] = species on record: Rattus norvegicus; test: Effective dose for anticonvulsant activity determined in rats using MES test procedure. (Phase VIA); type: functional
Summary of the method: (§2)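 Phase VIA oral dosing in male Sprague–Dawley rats; MES and scMet ED50 and TD50 in mg/kg, each read at the time of peak effect; range in parentheses.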

[9] = Toxic dose determined in rats using MES test procedure. (Phase VIA); type: toxicity; conditions: rat, in vivo; summary of the method: as §2
Mus musculus [10] = test: Effective dose for anticonvulsant activity determined in mice using subcutaneous Met test procedure. (Phase II); type: functional; conditions: sc
Mus musculus [11] = species on record: Mus musculus; test: Effective dose for anticonvulsant activity determined in mice using MES test procedure. (Phase II); type: functional
[12] = Toxic dose determined in mice using MES test procedure. (Phase II); type: toxicity; conditions: mouse, in vivo
Rattus norvegicus [13] = test: Effective dose for anticonvulsant activity determined in rats using subcutaneous Met test procedure. (Phase VIA); type: functional; conditions: sc; summary of the method: as §2
Rattus norvegicus [14] = test: Change in liver weight determined in male rats on day 2 after ip administration of 100 mg/kg; expressed as liver weight (g/100 g of body weight); type: functional; conditions: route intraperitoneal
Summary of the method: (§3)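 Male Fischer 344 rats (200-245 g), four per group, housed singly in metabolism cages; day 0 control values taken, then a single ip dose of 100 mg/kg or vehicle (25% DMSO in corn oil). Pair-fed controls. Urine volume measured at 24 h intervals. At 48 h, under ether, blood drawn from the dorsal aorta; plasma assayed for ALT/GPT and BUN; kidney and liver weighed. Means ± SE.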

Rattus norvegicus [15] = test: Urine volume collected for biochemical tests after an ip dose of 100 mg/kg at 0 day in male rats.; type: functional; conditions: route intraperitoneal; summary of the method: as §3
Rattus norvegicus [16] = test: Urine volume collected for biochemical tests after an ip dose of 100 mg/kg at day 2 in male rats.; type: functional; conditions: route intraperitoneal; summary of the method: as §3
Rattus norvegicus [17] = test: Change in kidney weight on day 2 in male rats after ip administration of 100 mg/kg; expressed as kidney weight (g/100 g of body weight); type: functional; conditions: route intraperitoneal; summary of the method: as §3
Rattus norvegicus [18] = test: Change in the blood urea nitrogen concentration on day 0 determined in male rats after ip administration of 100 mg/kg; Expressed as blood urea nitrogen concentration (mg %); type: functional; conditions: route intraperitoneal; summary of the method: as §3
Rattus norvegicus [19] = test: ALT/GPT activity in male rats on day 2 after ip administration of 100 mg/kg.; type: functional; conditions: route intraperitoneal; summary of the method: as §3
Rattus norvegicus [20] = test: Change in the blood urea nitrogen concentration on day 2 determined in male rats after ip administration of 100 mg/kg; Expressed as blood urea nitrogen concentration (mg %); type: functional; conditions: route intraperitoneal; summary of the method: as §3
Rattus norvegicus [21] = test: Urine volume collected for biochemical tests after an ip dose of 100 mg/kg at day 1 in male rats.; type: functional; conditions: route intraperitoneal; summary of the method: as §3
[22] = Toxic dose determined in rats using MES test procedure. (Phase VIA, parentheses value indicate 95% confidence limits); type: toxicity, organism-based; conditions: rat, in vivo; summary of the method: as §2
Rattus norvegicus [23] = species on record: Rattus norvegicus; test: Protective index measured as the […].; type: functional
Rattus norvegicus [24] = species on record: Rattus norvegicus; test: Effective dose for anticonvulsant activity determined in rats using MES test procedure. (Phase VIA, parentheses value indicate 95% confidence limits); type: functional; summary of the method: as §2
Rattus norvegicus [25] = test: Anticonvulsant activity determined in rats at an oral dose of 50 mg/kg of phase VIA trials; active; type: functional
Mus musculus [26] = test: Effective dose for anticonvulsant activity determined in mice using subcutaneous Met test procedure. (Phase II); No protection; type: functional, organism-based
Rattus norvegicus [27] = test: Effective dose for anticonvulsant activity determined in rats using subcutaneous Met test procedure. (Phase VIA); No protection; type: functional, organism-based
Mus musculus [28] = test: Effective dose for anticonvulsant activity determined in mice using subcutaneous Met test procedure. (Phase II); Potentiates; type: functional, organism-based

COC(=O)[C@@H]1C(=O)C=C(Nc2cc(OC)ccc2Cl)C[C@H]1C
Anticonvulsant activity (Mus musculus [1]): 2

COC(=O)[C@@H]1C(=O)C=C(NNc2ccccc2)C[C@H]1C
Anticonvulsant activity (Mus musculus [1]): 2
Anticonvulsant activity (Rattus norvegicus [2]): 2

COC(=O)[C@@H]1C(=O)C=C(Nc2ccc(Cl)c(Cl)c2)C[C@H]1C
Anticonvulsant activity (Mus musculus [3]): 1

CCOC(=O)[C@@H]1C(=O)C=C(Nc2ccc(Cl)c(Cl)c2)C[C@H]1C
Anticonvulsant activity (Mus musculus [1]): 2

CCC1(c2ccccc2)C(=O)NC(=O)NC1=O [PHENOBARBITAL]
IC50 [4]: 2.5 µM

CCOC(=O)[C@@H]1C(=O)C=C(Nc2cc(C)ccc2OC)C[C@H]1C
Anticonvulsant activity (Mus musculus [3]): 1

CCOC(=O)[C@@H]1C(=O)C=C(Nc2c(Cl)cccc2Cl)C[C@H]1C
Anticonvulsant activity (Mus musculus [5]): 3

COC(=O)[C@@H]1C(=O)C=C(Nc2ccccc2I)C[C@H]1C
Anticonvulsant activity (Mus musculus [3]): 1

CCOC(=O)[C@@H]1C(=O)C=C(Nc2ccccc2Cl)C[C@H]1C
Anticonvulsant activity (Mus musculus [5]): 3

CCOC(=O)[C@@H]1C(=O)C=C(Nc2ccc(Cl)c(Cl)c2Cl)C[C@H]1C
Anticonvulsant activity (Mus musculus [1]): 2

COC(=O)[C@@H]1C(=O)C=C(Nc2ccccc2Br)C[C@H]1C
Anticonvulsant activity (Mus musculus [5]): 3

COC(=O)[C@@H]1C(=O)C=C(Nc2cc(C)ccc2OC)C[C@H]1C
Anticonvulsant activity (Mus musculus [1]): 2

CCOC(=O)[C@@H]1C(=O)C=C(Nc2cc(Cl)c(Cl)cc2Cl)C[C@H]1C
Anticonvulsant activity (Mus musculus [5]): 3

COC(=O)[C@@H]1C(=O)C=C(Nc2ccc(Cl)cc2Cl)C[C@H]1C
Anticonvulsant activity (Mus musculus [3]): 1

CCOC(=O)[C@@H]1C(=O)C=C(Nc2cc(Cl)ccc2Cl)C[C@H]1C
Anticonvulsant activity (Mus musculus [5]): 3

COC(=O)[C@@H]1C(=O)C=C(NC2CCCCC2)C[C@H]1C
Anticonvulsant activity (Rattus norvegicus [6]): 3
Anticonvulsant activity (Mus musculus [5]): 3

COC(=O)[C@@H]1C(=O)C=C(Nc2cc(Cl)c(Cl)cc2Cl)C[C@H]1C
Anticonvulsant activity (Mus musculus [3]): 1

CCOC(=O)[C@@H]1C(=O)C=C(NNc2ccccc2)C[C@H]1C
Anticonvulsant activity (Rattus norvegicus [6]): 3
Anticonvulsant activity (Mus musculus [5]): 3

COC(=O)[C@@H]1C(=O)C=C(Nc2ccccc2OC)C[C@H]1C
Anticonvulsant activity (Mus musculus [5]): 3

COC(=O)[C@@H]1C(=O)C=C(Nc2ccccc2C#N)C[C@H]1C
Anticonvulsant activity (Mus musculus [1]): 2

CCOC(=O)[C@@H]1C(=O)C=C(NC2CCCCC2)C[C@H]1C
Anticonvulsant activity (Mus musculus [3]): 1
Anticonvulsant activity (Rattus norvegicus [7]): 1

COC(=O)[C@@H]1C(=O)C=C(Nc2ccccc2S(N)(=O)=O)C[C@H]1C
Anticonvulsant activity (Mus musculus [5]): 3

COC(=O)[C@@H]1C(=O)C=C(Nc2ccc(OC(F)(F)F)cc2)C[C@H]1C
IC50 [4]: 170 µM
ED50 (Rattus norvegicus [8]): 9.3 mg/kg
TD50 [9]: > 158 mg/kg
ED50 (Mus musculus [10]): 114 mg/kg
ED50 (Mus musculus [11]): 22.4 mg/kg
TD50 [12]: 122 mg/kg
ED50 (Rattus norvegicus [13]): > 79 mg/kg

COC(=O)[C@@H]1C(=O)C=C(Nc2ccccc2Cl)C[C@H]1C
Anticonvulsant activity (Mus musculus [3]): 1

COC(=O)[C@@H]1C(=O)C=C(Nc2cc(Cl)ccc2Cl)C[C@H]1C
Anticonvulsant activity (Mus musculus [3]): 1

COC(=O)[C@@H]1C(=O)C=C(Nc2ccccc2F)C[C@H]1C
Anticonvulsant activity (Mus musculus [1]): 2

CCc1ccccc1NC1=CC(=O)[C@@H](C(=O)OC)[C@H](C)C1
Anticonvulsant activity (Mus musculus [3]): 1

CCOC(=O)[C@@H]1C(=O)C=C(Nc2cc(Cl)c(Cl)c(Cl)c2)C[C@H]1C
Anticonvulsant activity (Mus musculus [1]): 2

COC(=O)[C@@H]1C(=O)C=C(Nc2c(Cl)cccc2Cl)C[C@H]1C
Anticonvulsant activity (Mus musculus [5]): 3

COC(=O)[C@@H]1C(=O)C=C(Nc2ccc(Cl)cc2)C[C@H]1C
Activity (Rattus norvegicus [14]): 4.16
IC50 [4]: 489 µM
ED50 (Rattus norvegicus [8]): 5.8 mg/kg
TD50 [9]: > 380 mg/kg
ED50 (Mus musculus [10]): > 254 mg/kg
Urine volume (Rattus norvegicus [15]): 13.8 mL
Urine volume (Rattus norvegicus [16]): 10.2 mL
Activity (Rattus norvegicus [17]): 0.35
TD50 [12]: 255 mg/kg
ED50 (Rattus norvegicus [13]): > 190 mg/kg
Activity (Rattus norvegicus [18]): 14%
ALT/GPT (Rattus norvegicus [19]): 25 U/L
Activity (Rattus norvegicus [20]): 14%
Urine volume (Rattus norvegicus [21]): 9.6 mL

COC(=O)[C@@H]1C(=O)C=C(Nc2ccccc2C)C[C@H]1C
Anticonvulsant activity (Mus musculus [5]): 3

CCOC(=O)[C@@H]1C(=O)C=C(Nc2ccc(Cl)cn2)C[C@H]1C
Anticonvulsant activity (Mus musculus [3]): 1
TD50 [22]: > 344 mg/kg
Anticonvulsant activity (Rattus norvegicus [7]): 1
PI (Rattus norvegicus [23]): 28.4
ED50 (Rattus norvegicus [24]): 12.1 mg/kg

COC(=O)[C@@H]1C(=O)C=C(Nc2ccc(Cl)cn2)C[C@H]1C
Anticonvulsant activity (Mus musculus [3]): 1
Anticonvulsant activity (Rattus norvegicus [25]): 1

COC(=O)[C@@H]1C(=O)C=C(Nc2ccc(OC)c(Cl)c2)C[C@H]1C
Anticonvulsant activity (Mus musculus [5]): 3

COC(=O)[C@@H]1C(=O)C=C(Nc2ccc(Cl)c(Cl)c2Cl)C[C@H]1C
Anticonvulsant activity (Mus musculus [5]): 3

CCOC(=O)[C@@H]1C(=O)C=C(Nc2cc(Cl)cc(Cl)c2)C[C@H]1C
Anticonvulsant activity (Mus musculus [5]): 3

O=C1NC(=O)C(c2ccccc2)(c2ccccc2)N1
ED50 (Mus musculus [26]): inactive
ED50 (Rattus norvegicus [27]): inactive

CCOC(=O)[C@@H]1C(=O)C=C(Nc2ccccc2N)C[C@H]1C
Anticonvulsant activity (Mus musculus [5]): 3

COC(=O)[C@@H]1C(=O)C=C(Nc2ccccc2[N+](=O)[O-])C[C@H]1C
Anticonvulsant activity (Mus musculus [1]): 2

Nc1nnc(-c2cccc(Cl)c2Cl)c(N)n1 [LAMOTRIGINE]
IC50 [4]: 114 µM
ED50 (Mus musculus [11]): 2.6 mg/kg

COC(=O)[C@@H]1C(=O)C=C(Nc2cc(Cl)cc(Cl)c2)C[C@H]1C
Anticonvulsant activity (Mus musculus [5]): 3

CN1C(=O)CN=C(c2ccccc2)c2cc(Cl)ccc21 [DIAZEPAM]
IC50 [4]: 152 µM

CCOC(=O)[C@@H]1C(=O)C=C(Nc2ccc(Cl)cc2Cl)C[C@H]1C
Anticonvulsant activity (Mus musculus [3]): 1

COC(=O)[C@@H]1C(=O)C=C(Nc2ccccc2C(F)(F)F)C[C@H]1C
Anticonvulsant activity (Mus musculus [1]): 2

NC(=O)N1c2ccccc2C=Cc2ccccc21 [CARBAMAZEPINE]
ED50 (Rattus norvegicus [8]): 8.5 mg/kg
ED50 (Mus musculus [28]): Convulsant
ED50 (Mus musculus [11]): 8.8 mg/kg
ED50 (Rattus norvegicus [27]): inactive

COC(=O)[C@@H]1C(=O)C=C(Nc2ccccc2O)C[C@H]1C
Anticonvulsant activity (Mus musculus [5]): 3

CCOC(=O)[C@@H]1C(=O)C=C(Nc2ccc(OC)c(Cl)c2)C[C@H]1C
Anticonvulsant activity (Mus musculus [5]): 3
